Usually IC90 stands for the concentration at which the effect reaches the 90% level. The EC50 is the concentration needed to bring the measured effect to its halfway point. In general, IC50 refers to the concentration that gives 50% inhibition.

Results on two compounds are retold here after publication PMC5965259 (Journal of medicinal chemistry, 2018).

Data set [1] concerns the target T1, T. brucei AdoMetDC/prozyme (Trypanosoma brucei brucei, UniProt P50244).
T1 sequence (P50244 86-370 limits assumed): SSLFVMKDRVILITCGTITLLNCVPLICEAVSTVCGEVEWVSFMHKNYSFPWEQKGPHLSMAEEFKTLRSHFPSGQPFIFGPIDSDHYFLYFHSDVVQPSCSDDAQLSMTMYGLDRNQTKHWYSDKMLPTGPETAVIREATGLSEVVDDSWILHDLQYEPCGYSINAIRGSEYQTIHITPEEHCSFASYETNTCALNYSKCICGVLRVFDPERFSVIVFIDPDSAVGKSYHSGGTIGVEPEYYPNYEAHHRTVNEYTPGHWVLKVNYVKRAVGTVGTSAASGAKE
The experiment in a line: biochemical. The conditions noted are these: pH 7.2, read-out: IC90 for TbAdoMetDC.

In data set [2] the test system is bloodstream form T. brucei Lister 427. The data set is described as follows: ATP–bioluminescence-based bloodstream form T. brucei cell viability assay. Conditions: Trypanosoma brucei, 48 h, read-out: Tb427 EC50.
Data set [3] relates to MDCKII-hMDR1 monolayer cells. The experiment in a line: MDCKII-hMDR1 monolayer BBB permeability assay ± Pgp inhibitor GF120918. The class given is in vitro ADME.
The target of data set [4] is T2, TbAdoMetDC (Trypanosoma brucei brucei, UniProt P50244).
T2 sequence (P50244 86-370 limits assumed): T1 sequence (P50244 86-370 limits assumed)
The experiment in a line: Rapid dilution assay for reversibility of inhibition. The conditions noted are these: 30 min with 36 μM inhibitor, then 100-fold dilution; pH 7.2. It is filed as biochemical. Put shortly: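 Recombinant T. brucei AdoMetDC/prozyme was pre-equilibrated with test compound for 30 min. It was then diluted 100-fold, to a non-inhibitory level, into reaction buffer containing 50 μM S-adenosyl-L-methionine (~Km) to start the reaction. Aliquots were quenched every 5 min, and decarboxylated AdoMet was quantified by RapidFire–MS. Progress curves were compared with a vehicle control.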

For data set [5], the target named is T2, TbAdoMetDC. The data set is described as follows: Inhibition modality: substrate titrations, Lineweaver–Burk analysis. The class given is biochemical. Conditions: substrate titrations at four inhibitor concentrations. Put shortly: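 Recombinant T. brucei AdoMetDC/prozyme heterodimer. Product (decarboxylated AdoMet) formation was measured across varied S-adenosyl-L-methionine concentrations at four test-compound concentrations. Product was quantified by RapidFire–mass spectrometry. Final DMSO in enzyme assays was 2%. Substrate titrations were analysed by double-reciprocal Lineweaver–Burk plot to assign inhibition modality.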

Data set [6] relates to prozyme protein levels in T. brucei cells. The experiment in a line: Western blot analysis of prozyme levels in treated T. brucei cells. The class given is cell-based. The conditions noted are these: 24 h treatment at 1.5 × EC50.
Data set [7] can be described thus: Metabolic stability in hepatic microsomes. It is filed as in vitro ADME, male CD-1 mouse and mixed-gender human.
The test system of data set [8] is T. brucei AdoMetDC/prozyme. The data set is described as follows: biochemical. The conditions noted are these: pH 7.2; human vs T. brucei AdoMetDC.
In data set [9] the target is T3, human AdoMetDC (Homo sapiens, UniProt P17707).
T3 sequence (P17707 1-334): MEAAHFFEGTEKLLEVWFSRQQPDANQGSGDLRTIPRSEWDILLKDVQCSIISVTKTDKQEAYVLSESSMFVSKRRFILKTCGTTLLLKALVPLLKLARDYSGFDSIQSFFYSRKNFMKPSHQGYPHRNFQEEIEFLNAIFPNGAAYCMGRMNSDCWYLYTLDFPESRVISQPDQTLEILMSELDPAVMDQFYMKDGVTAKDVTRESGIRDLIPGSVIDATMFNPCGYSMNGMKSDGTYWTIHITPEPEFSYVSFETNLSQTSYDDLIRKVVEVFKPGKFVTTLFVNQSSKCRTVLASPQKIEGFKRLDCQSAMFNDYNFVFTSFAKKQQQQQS
The experiment in a line: RapidFire–MS-based AdoMetDC enzyme activity assay. It is filed as biochemical. Conditions: read-out: Hs IC50; pH 7.2; mean, triplicate, 95% CI in parentheses.

As to `Cc1cc(Nc2cc(Cl)cc(Cl)c2)nc(N)n1` [Compound 7], the IC90 in data set [1] was about 36 µM. Also, the EC50 in data set [2] amounted to 5.6 µM. In data set [3], the Pgp-mediated efflux substrate result is reported as “not a substrate of Pgp-mediated efflux”. Moreover, the “recovery of enzyme activity after dilution of inhibitor (reversibility)” value in [4] is “fully recovered”. Moreover, the modality of inhibition entry in [5] is on record as “competitive inhibition”. The “prozyme protein level vs vehicle-only control” value in data set [6] is on record as “induced prozyme above the vehicle-only control levels”. Also, the metabolic stability entry in data set [7] is “poor metabolic stability”.
On to `Cc1cc(Nc2cc(Cl)c(F)c(Cl)c2)nc(N)n1` [Compound 62, N^4-(3,5-Dichloro-4-fluorophenyl)-6-methylpyrimidine-2,4-diamine], for which the “selectivity ratio (HsIC50/TbIC50)” value in data set [8] is “exceeded 100”. For the same compound, the IC50 in data set [9] was found to be 160 µM. The EC50 in [2] stood at 4.8 µM.
